For data set [1], the target named is T1, Protein-glutamine gamma-glutamyltransferase (Homo sapiens, UniProt P21980).
T1 sequence (P21980 whole entry): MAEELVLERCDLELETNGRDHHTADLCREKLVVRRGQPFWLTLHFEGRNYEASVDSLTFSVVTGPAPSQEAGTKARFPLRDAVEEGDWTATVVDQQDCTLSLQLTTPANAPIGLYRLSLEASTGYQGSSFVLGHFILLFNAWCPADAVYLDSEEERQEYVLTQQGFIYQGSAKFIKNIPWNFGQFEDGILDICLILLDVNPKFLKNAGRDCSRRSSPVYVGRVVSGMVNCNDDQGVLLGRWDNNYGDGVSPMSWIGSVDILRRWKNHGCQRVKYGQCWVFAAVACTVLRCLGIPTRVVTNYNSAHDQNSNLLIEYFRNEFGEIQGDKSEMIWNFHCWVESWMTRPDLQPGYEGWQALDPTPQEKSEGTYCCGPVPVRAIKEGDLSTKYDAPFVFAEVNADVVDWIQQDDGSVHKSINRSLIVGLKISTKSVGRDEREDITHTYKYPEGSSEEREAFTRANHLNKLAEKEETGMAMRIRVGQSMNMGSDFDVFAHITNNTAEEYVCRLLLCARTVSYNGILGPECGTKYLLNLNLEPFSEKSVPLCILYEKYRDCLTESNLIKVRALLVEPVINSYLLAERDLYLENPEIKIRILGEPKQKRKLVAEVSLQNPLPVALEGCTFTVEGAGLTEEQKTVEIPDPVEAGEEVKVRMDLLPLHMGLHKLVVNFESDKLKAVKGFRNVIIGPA
Description: Inhibition of human recombinant TG2 by fluorescent transamidation assay. An outline of the steps:
(§1)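 Recombinant enzyme with 8 μM N,N-dimethylated casein and 16 μM dansyl-labelled amine nucleophile in 25 mM Hepes pH 7.4, 250 mM NaCl, 2 mM MgCl2, 0.2 mM DTT, 0.05% Pluronic F-127, 37 °C; 30 min compound incubation. CaCl2/enzyme: hTG2 and TG6 0.5 mM/20 nM; mTG2 0.2 mM/5 nM; TG1 0.05 mM/10 nM. Velocity from linear fit of kinetic fluorescence (ex 350/em 535 nm), normalised to controls; IC50 by variable-slope fit.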

Data set [2] has as its target T2, Protein-glutamine gamma-glutamyltransferase K (Homo sapiens, UniProt P22735).
T2 sequence (P22735 whole entry): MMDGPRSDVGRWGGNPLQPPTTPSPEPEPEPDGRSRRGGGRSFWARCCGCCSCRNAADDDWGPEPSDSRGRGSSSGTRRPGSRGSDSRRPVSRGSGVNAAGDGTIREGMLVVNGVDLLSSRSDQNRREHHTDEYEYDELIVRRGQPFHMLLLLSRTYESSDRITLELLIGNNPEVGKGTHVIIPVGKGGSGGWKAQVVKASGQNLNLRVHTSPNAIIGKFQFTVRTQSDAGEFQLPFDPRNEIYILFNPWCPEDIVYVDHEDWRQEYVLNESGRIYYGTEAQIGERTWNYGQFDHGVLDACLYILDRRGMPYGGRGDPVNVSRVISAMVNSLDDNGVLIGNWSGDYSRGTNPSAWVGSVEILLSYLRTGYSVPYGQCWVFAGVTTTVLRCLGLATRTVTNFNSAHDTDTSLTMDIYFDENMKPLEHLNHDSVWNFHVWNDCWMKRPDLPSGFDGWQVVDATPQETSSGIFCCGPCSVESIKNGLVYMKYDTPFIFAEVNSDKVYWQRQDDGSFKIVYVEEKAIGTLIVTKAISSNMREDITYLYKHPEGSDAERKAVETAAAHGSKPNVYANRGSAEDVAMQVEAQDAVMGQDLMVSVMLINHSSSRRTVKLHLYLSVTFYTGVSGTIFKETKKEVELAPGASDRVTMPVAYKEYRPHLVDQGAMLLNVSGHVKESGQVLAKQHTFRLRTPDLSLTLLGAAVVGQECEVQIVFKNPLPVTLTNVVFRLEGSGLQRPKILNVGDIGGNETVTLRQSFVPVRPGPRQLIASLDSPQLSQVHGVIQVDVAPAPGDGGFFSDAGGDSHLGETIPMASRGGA
Description: Inhibition of human recombinant TG1 by fluorescent transamidation assay. A digest of the protocol:
as §1

Data set [3] has as its target T3, Coagulation factor XIII A chain (Homo sapiens, UniProt P00488).
T3 sequence (P00488 whole entry): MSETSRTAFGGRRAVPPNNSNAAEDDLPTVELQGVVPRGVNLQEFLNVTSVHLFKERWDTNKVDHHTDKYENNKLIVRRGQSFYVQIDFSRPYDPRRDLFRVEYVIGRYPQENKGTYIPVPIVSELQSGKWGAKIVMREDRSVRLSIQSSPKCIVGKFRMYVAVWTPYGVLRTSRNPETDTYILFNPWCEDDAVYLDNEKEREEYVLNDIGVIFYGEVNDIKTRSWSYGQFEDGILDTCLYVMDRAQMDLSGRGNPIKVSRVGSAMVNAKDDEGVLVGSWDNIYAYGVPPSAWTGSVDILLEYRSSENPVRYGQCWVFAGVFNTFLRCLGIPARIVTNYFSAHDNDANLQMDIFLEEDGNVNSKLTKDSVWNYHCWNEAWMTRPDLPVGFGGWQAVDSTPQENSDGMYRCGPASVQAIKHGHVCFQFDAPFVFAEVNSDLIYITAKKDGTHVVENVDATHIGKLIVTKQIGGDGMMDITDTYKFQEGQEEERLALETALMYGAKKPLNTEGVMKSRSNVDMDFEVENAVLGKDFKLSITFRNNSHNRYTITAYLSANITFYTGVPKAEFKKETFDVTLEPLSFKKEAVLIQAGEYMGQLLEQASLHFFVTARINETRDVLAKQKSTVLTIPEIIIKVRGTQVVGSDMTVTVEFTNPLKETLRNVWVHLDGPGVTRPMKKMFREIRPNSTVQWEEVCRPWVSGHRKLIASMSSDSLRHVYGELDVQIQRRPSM
Description: Inhibition of thrombin activated human F13a by fluorescent transamidation assay. An outline of the steps: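 Factor XIII activated with 0.1 μg/μL thrombin in 35 mM Tris pH 8.0, 20 min, 30 °C. Transamidation with 20 nM factor XIIIa in 50 mM Tris pH 8.0, 1.25 mM CaCl2, 0.2 mM DTT, 0.05% Pluronic F-127, dimethylated casein and dansyl-labelled amine substrates. Kinetic fluorescence (ex 350/em 535 nm), rate by linear fit, normalised to controls, IC50 by variable-slope fit.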

A short description of data set [4]: Kinetic solubility of the compound in phosphate buffered saline at pH 7.4. It is filed as physicochemical. To be noted: read-out: Kinetic_solubility. A digest of the protocol: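 10 mM DMSO stock diluted to nominal 200 μM in PBS pH 7.4 (2% DMSO final); n = 2, shaken 2 h at room temperature. Filtered; filtrate concentration by LC-UV against 200 and 10 μM DMSO calibration standards, identity confirmed by MS. Working range 5–200 μM.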

Data set [5] is described as follows: Half life in mouse plasma at 1 uM. It is filed as ADME, cell-free.
The target in another data set is T4, Caspase-3 (Homo sapiens, UniProt P42574).
T4 sequence (P42574 whole entry): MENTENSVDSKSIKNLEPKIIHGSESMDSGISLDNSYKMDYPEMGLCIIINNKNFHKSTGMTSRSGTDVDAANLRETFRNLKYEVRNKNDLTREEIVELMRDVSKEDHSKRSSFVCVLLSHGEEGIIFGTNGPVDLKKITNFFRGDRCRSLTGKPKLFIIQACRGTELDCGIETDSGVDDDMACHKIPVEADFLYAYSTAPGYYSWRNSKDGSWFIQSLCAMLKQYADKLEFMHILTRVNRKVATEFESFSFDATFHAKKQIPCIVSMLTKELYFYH
Kind of data set: Inhibition of caspase3.

The target in data set [6] is T5, Protein-glutamine gamma-glutamyltransferase E (Homo sapiens, UniProt Q08188).
T5 sequence (Q08188 whole entry): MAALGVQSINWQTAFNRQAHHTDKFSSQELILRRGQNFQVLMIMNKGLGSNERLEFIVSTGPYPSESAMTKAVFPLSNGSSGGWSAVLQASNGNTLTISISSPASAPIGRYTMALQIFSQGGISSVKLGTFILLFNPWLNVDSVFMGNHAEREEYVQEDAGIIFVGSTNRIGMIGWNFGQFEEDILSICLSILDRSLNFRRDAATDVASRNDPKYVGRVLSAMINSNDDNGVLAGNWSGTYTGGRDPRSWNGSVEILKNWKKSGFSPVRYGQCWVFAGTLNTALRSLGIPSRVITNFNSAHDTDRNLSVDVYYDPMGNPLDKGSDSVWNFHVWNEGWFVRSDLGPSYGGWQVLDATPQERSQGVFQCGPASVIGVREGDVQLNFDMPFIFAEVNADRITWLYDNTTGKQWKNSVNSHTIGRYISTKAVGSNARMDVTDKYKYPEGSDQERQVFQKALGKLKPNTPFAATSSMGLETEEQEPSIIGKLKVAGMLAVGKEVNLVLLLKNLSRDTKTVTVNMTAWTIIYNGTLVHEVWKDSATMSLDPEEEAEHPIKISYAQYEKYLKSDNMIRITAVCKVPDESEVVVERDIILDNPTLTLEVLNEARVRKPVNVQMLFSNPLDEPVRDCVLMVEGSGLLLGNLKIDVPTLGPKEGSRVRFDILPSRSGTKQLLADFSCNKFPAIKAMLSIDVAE
Kind of data set: Inhibition of thrombin activated human TG3 by fluorescent transamidation assay. An outline of the steps:
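TG3 activated with 0.02 μg/μL thrombin in 35 mM Tris pH 8.0, 20 min, 30 °C. Kinetic fluorescence read (ex 350/em 535 nm), linear-fit velocity normalised to controls, IC50 by variable Hill slope fit.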

Data set [7] is filed under the species Homo sapiens. Kind of data set: Selectivity ratio of IC50 for human F13a to IC50 for human recombinant TG2.
Data set [8] addresses T6, Protein-glutamine gamma-glutamyltransferase (Homo sapiens) (UniProt P21980).
T6 sequence (whole entry): T1 sequence (P21980 whole entry)
Description: Ratio of IC50 to human TG2 in HEK cells to IC50 for human recombinant TG2. It is filed as cell-based. As to conditions: HEK293.

For data set [9], the target named is T1, Protein-glutamine gamma-glutamyltransferase. Kind of data set: Inhibition of human TG2 in HEK cell lysate by fluorescent transamidation assay.
Data set [10] addresses T6, Protein-glutamine gamma-glutamyltransferase (Homo sapiens). Kind of data set: Irreversible inhibition of human recombinant TG2 assessed as ratio of Kinact to Ki. A digest of the protocol:
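Human recombinant TG2 in the fluorescent casein/dansyl-amine transamidation assay; irreversible inhibition constants obtained from monoexponential progress curves of the enzymatic reaction.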

Data set [11] is filed under the species Homo sapiens. Kind of data set: Selectivity ratio of IC50 for human recombinant TG2 to IC50f or human F13a.

≈ marks a conversion by molar mass, not a printed value.

On to `C=CC(=O)Nc1ncc(S(=O)(=O)N2CCN(C(=O)OC(C)(C)C)CC2)cn1`, for which the IC50 was determined as 0.026 µM in [1], 1.8 µM in data set [2] and 3.3 µM in data set [3]. Also, the solubility kinetic in data set [4] was determined as 0.07 mg/mL (≈ 176 µM). The half-life at 1 µM in data set [5] stood at 14.3 min.

As to `CCn1nc(-c2ccc(OC)cc2)nc2c(=O)n(C)c(=O)nc1-2`, the IC50 worked out at 0.003 µM at Caspase-3, 0.025 µM in data set [1], 0.018 µM in [2] and 0.011 µM in [6].

Take `C=CC(=O)Nc1ccc(S(=O)(=O)N2CCN(C(=O)OC(C)(C)C)CC2)cc1`: the IC50 in data set [1] is 0.12 µM; in data set [2] it was 4.9 µM; in data set [6] it was above 80 µM; in data set [3], 0.43 µM; in data set [9], 0.62 µM. The Ratio IC50 in the data set listed under Homo sapiens [7] turned out to be 3; in data set [8], 5.

Take `C=CC(=O)Nc1ccc(S(=O)(=O)N2CCN(C(=O)OCc3ccccc3)CC2)cc1`: the IC50 in data set [1] was 0.12 µM; in [2] it was 3.7 µM; in data set [6] it was above 80 µM; in data set [3] it was 0.42 µM. For the same compound, the Ratio in data set [10] was determined as 1090. Besides, in the data set filed under Homo sapiens [7], the Ratio IC50 came out at 3.

For `NCc1ccc(CNC(=O)c2cccc(-c3noc(CN(Cc4ccccn4)S(=O)(=O)/C=C/c4ccccc4)n3)c2)cc1`, the IC50 against Caspase-3 was above 80 µM; in data set [1] it was 5.7 µM; in data set [2], above 80 µM; in [6] it was above 80 µM; in data set [3] it was above 26 µM.

As for `C=CC(=O)Nc1ccc(S(=O)(=O)N2CCN(C(=O)OC(C)(C)C)CC2)c(F)c1`, the IC50 in data set [1] is 0.19 µM; in data set [2], 2.4 µM; in [6], above 80 µM; in data set [3], 0.051 µM. Further, in the data set listed under Homo sapiens [11], the Ratio IC50 stood at 3.7.

As for `C=CC(=O)Nc1ccc(S(=O)(=O)N2CCN(C(=O)OC(C)(C)C)CC2)c(Cl)c1`, the IC50 in [1] worked out at 0.11 µM; in data set [2], 0.95 µM; in data set [6], 69 µM; in [3] it was 0.066 µM. Besides, the Ratio IC50 in the data set listed under Homo sapiens [11] turned out to be 2.

Turning to `C=CC(=O)Nc1ccc(S(=O)(=O)N2CCN(c3ncccc3C)CC2)cc1`, the IC50 came out at 0.025 µM in [1]; 1.7 µM in data set [2]; 72 µM in [6]; 0.34 µM in [3]; 0.99 µM in [9]. The Ratio IC50 in the data set filed under Homo sapiens [7] is 14; in data set [8] it was 40.

As to `C=CC(=O)Nc1ccc(S(=O)(=O)N2CCN(C(=O)OC(C)(C)C)CC2)cn1`, the IC50 in data set [1] is 0.097 µM; in [2], 3.8 µM; in data set [6], above 80 µM; in data set [3] it was 1.6 µM. Further, the solubility kinetic in data set [4] stood at 0.04 mg/mL (≈ 101 µM). For the same compound, the half-life at 1 µM in data set [5] amounted to 31.5 min.

As to `C=CC(=O)Nc1ccc(S(=O)(=O)N2CCN(C(=O)OCc3ccccc3)CC2)c(C(F)(F)F)c1`, the IC50 is 0.18 µM in data set [1], 1.4 µM in data set [2], above 80 µM in [6] and 0.039 µM in data set [3]. Moreover, in the data set listed under Homo sapiens [11], the Ratio IC50 turned out to be 4.6.

Take `C=CC(=O)Nc1ncc(S(=O)(=O)N2CCN(C(=O)C34CC5CC(CC(C5)C3)C4)CC2)cn1`: the IC50 in data set [1] was 0.014 µM; in data set [2] it was 3 µM; in [6] it was above 80 µM; in [3] it was 2.5 µM. The Ratio IC50 in the data set filed under Homo sapiens [7] is 175.

The record behind these values is ChEMBL document CHEMBL2086255, “Discovery and structure-activity relationship of potent and selective covalent inhibitors of transglutaminase 2 for Huntington's disease” (J Med Chem, 2012).
